Measurements: the RNAGym collection of RNA variant scans (doi:10.1126/science.aae0568)
Fewer inactive variants are shown than the library holds.

B1: tRNA (parent)
chain: GUUCCGUUGGCGUAAUGGUAACGCGUCUCCCUCCUAAGGAGAAGACUGCGGGUUCGAGUCCCGUACGGAACG

Variants of: B1
Experiment: yeast fitness relative to wild type (ratio to wild type); higher = fitter; tRNA-Arg(CCU), competitive growth, 37 C, YPD
Method in brief: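 Variants of the tRNA-Arg(CCU) gene, chemically synthesised with a 3% per-site mutation rate at 69 sites, were placed at the native genomic locus in Saccharomyces cerevisiae. The pooled strains were competed in YPD at 37°C for 24 hours in six parallel replicates. Gene amplicons from the start population and from each end population were read by 100-nucleotide paired-end sequencing. Darwinian fitness relative to wild type came from changes in genotype frequencies; genotypes needed ≥ 100 starting reads, and estimates < 0.5 were set to 0.5.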

Row | Variant | yeast fitness
1 | U2G C5A U19A | 0.552
2 | U2C U8G U32G U35A C55U G58A | ≤ 0.5
3 | U2G A15C G50A | ≤ 0.5
4 | U2G A14C A42C C49U A65G A70U | 0.533
5 | U2C U7C G23A | 0.592
6 | U2C U13C G41A | 0.602
7 | U2C U8G C11U C24U A37U C66A | ≤ 0.5
8 | U2G C31U G50A C61G C66U A69U | ≤ 0.5
9 | U2G C30U A40C G63C U64C | ≤ 0.5
10 | U2G C22G G41C G68A | 0.573
11 | U2C U19C A57C | 0.642
12 | U2G A20U C34A C55G C66A | ≤ 0.5
13 | U2C U8A G17C G38A | ≤ 0.5
14 | U2C U47C | 0.977
15 | U2C U47G | 0.626
16 | U2G A37C C49G C62A | ≤ 0.5
17 | U2G C24U G67C | 0.681
18 | U2C U8G A14G U32G U35A | ≤ 0.5
19 | U2G A15U U35G U53G | ≤ 0.5
20 | U2G C11U A45C U53G A65G | ≤ 0.5
21 | U2C U28A G44U | ≤ 0.5

Row | Variant | yeast fitness
22 | U2C U3A U19G G44C | 0.591
23 | U2G C11G A20G C24U U26C C31G | ≤ 0.5
24 | U2C U3C C5U C34U | ≤ 0.5
25 | U2C U13C A20G U28C A40G | 0.679
26 | U2G C22U C24G A37U | ≤ 0.5
27 | U2C U13G G67U | ≤ 0.5
28 | U2G C29G G50C A57U | ≤ 0.5
29 | U2G C4G C31A A37C A57G G67C A69U | ≤ 0.5
30 | U2G C24G C31U G67C | ≤ 0.5
31 | U2G C22G U28A C31G C55A G68C | ≤ 0.5
32 | U2G C4U | 0.971
33 | U2G C24U C55G A70U | ≤ 0.5
34 | U2C U8C A42C | 0.676
35 | U2G A70C | 0.836
36 | U2C U13A G39C C60G A70U | 0.537
37 | U2G C27U G68U | 0.589
38 | U2G C24G C29G C31A | ≤ 0.5
39 | U2G C30A | 0.709
40 | U2G C30U | 0.843
41 | U2G C22U C24G C66U A70G | ≤ 0.5
42 | U2G A40C | 0.698

Row | Variant | yeast fitness
43 | U2G A40U | 0.813
44 | U2G A40G | 0.803
45 | U2G C22U A57U | ≤ 0.5
46 | U2G A37C G51A | ≤ 0.5
47 | U2G C4U A36U | 0.587
48 | U2G A14U U28A | ≤ 0.5
49 | U2C U3C C34U C62G G63A | ≤ 0.5
50 | U2G A45C G48A | 0.622
51 | U2C U54C | 0.873
52 | U2C U54G | 0.657
53 | U2G C11G C62U | 0.609
54 | U2C U19C C49U A57C | ≤ 0.5
55 | U2G A14G A15U G25C C49U | ≤ 0.5
56 | U2G C4U A40C | 0.627
57 | U2G C24G A36G A42C C61U C62G | ≤ 0.5
58 | U2G C27G A65U | ≤ 0.5
59 | U2G C5A G12A C55G | ≤ 0.5
60 | U2G A14U A20G C33G A70C | ≤ 0.5
61 | U2G A20U G25C C49G A65C A70U | ≤ 0.5
62 | U2C U26G G38C | ≤ 0.5
63 | U2C U8C C34A A42C G68C | ≤ 0.5

Row | Variant | yeast fitness
64 | U2C U8G C31G A42C G56A C61G | 0.507
65 | U2G C11U A15U U47A | 0.578
66 | U2G C31U A70U | 0.772
67 | U2G C4U A65G | 0.729
68 | U2C U8C | 0.965
69 | U2C U32G C34U A57G | ≤ 0.5
70 | U2G C4A U8C U16C C61G | ≤ 0.5
71 | U2C U13C C22G C24U C61A | ≤ 0.5
72 | U2G A21C C46G C49G | ≤ 0.5
73 | U2C U13C C22G U26A | ≤ 0.5
74 | U2G A21C C22G A45G G51A | 0.697
75 | U2G C4U U8C | 0.732
76 | U2G C4A C22U U28G A42U U64C | ≤ 0.5
77 | U2G A15U C62G | ≤ 0.5
78 | U2G A20C G44A A45G | 0.712
79 | U2C U19G G68A | 0.559
80 | U2G A15G G17A | ≤ 0.5
81 | U2G A37C C61U G67A | ≤ 0.5
82 | U2G A42G C55U | ≤ 0.5
83 | U2G C27U C46G | 0.564
